According to ChEMBL document CHEMBL1141702 (Bioorg Med Chem Lett, 2008):

Key:
[1] = molecular target: Sodium-dependent dopamine transporter (Rattus norvegicus, UniProt P23977); test: Displacement of [3H]WIN-35428 from DAT in rat striatum membrane; assay type: cell membranes
[2] = molecular target: Sigma non-opioid intracellular receptor 1 (Cavia porcellus, UniProt Q60492); test: Displacement of [3H](+)-pentazocine from sigma 1 receptor in guinea pig brain membrane; assay type: cell membranes
In short: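 Tissue was previously frozen guinea pig brain minus cerebellum, incubated 120 min at 25 °C. Ki values derived from competition binding.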

[3] = molecular target: Sodium-dependent serotonin transporter (Rattus norvegicus, UniProt P31652); test: Displacement of [3H]citalopram from SERT in rat brain stem membrane; assay type: cell membranes
Chain of Sodium-dependent serotonin transporter (P31652 whole entry): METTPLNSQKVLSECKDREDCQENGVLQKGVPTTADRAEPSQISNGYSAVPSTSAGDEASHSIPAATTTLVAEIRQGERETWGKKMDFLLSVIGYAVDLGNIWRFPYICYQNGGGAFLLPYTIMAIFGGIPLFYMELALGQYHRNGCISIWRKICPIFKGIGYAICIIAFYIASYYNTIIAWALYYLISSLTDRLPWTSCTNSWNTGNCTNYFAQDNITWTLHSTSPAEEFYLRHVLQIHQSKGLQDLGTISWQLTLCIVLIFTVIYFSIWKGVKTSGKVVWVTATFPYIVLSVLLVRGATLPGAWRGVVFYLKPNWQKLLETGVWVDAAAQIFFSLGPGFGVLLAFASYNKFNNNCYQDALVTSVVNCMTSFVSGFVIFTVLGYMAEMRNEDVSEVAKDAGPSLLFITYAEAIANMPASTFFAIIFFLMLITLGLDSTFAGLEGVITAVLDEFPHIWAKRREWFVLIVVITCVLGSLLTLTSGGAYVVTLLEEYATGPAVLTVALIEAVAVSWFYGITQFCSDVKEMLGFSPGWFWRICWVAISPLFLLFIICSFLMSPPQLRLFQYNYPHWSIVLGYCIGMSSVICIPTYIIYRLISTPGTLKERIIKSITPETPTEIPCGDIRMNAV
In short: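 [³H]Citalopram binding in previously frozen rat brain stem, buffer 50 mM Tris, 5 mM KCl, 120 mM NaCl. Incubation 60 min at 25 °C. Ki values derived from competition binding.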

Transporter = Transporter (Rattus norvegicus, UniProt Q63380); test: Displacement of [3H]nisoxetine from NET in rat frontal cortex membrane; assay type: cell membranes
Chain of Transporter (Q63380 whole entry): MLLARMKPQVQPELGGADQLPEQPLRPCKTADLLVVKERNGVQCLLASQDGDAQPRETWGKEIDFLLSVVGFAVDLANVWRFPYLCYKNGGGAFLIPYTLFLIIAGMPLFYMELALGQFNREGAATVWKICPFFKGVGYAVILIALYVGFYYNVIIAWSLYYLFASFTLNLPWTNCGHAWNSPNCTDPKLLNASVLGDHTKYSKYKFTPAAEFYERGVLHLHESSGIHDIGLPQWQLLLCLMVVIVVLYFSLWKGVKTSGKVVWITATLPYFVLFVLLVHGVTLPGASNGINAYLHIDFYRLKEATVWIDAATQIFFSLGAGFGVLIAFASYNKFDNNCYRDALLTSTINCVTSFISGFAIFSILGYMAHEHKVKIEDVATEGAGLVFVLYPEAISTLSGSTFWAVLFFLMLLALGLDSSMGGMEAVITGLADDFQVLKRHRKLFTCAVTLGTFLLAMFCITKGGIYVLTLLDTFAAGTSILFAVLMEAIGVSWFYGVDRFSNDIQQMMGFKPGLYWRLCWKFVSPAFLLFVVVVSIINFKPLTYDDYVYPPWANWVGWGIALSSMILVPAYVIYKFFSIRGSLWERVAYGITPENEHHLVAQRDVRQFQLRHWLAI
In short: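 Assay used previously frozen rat frontal cortex with [³H]nisoxetine in 50 mM Tris, 5 mM KCl, 120 mM NaCl buffer. Incubated 180 min on ice. Ki values derived from competition binding.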

Rattus norvegicus [4] = organism: Rattus norvegicus; test: Selectivity ratio of Ki for rat brain stem SERT to Ki for rat frontal cortex NET; assay type: tissue-based
Rattus norvegicus [5] = organism: Rattus norvegicus; test: Selectivity ratio of Ki for rat brain stem SERT to Ki for rat striatum DAT; assay type: tissue-based
[6] = Selectivity ratio of Ki for rat brain stem SERT to Ki for guinea pig brain sigma 1 receptor

Chain of Sigma non-opioid intracellular receptor 1 (Q60492 whole entry): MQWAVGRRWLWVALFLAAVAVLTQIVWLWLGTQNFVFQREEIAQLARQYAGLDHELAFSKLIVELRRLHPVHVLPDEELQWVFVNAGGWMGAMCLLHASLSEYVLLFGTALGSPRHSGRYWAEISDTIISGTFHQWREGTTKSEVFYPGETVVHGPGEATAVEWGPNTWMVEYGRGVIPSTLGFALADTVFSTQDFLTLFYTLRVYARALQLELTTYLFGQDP
Chain of Sodium-dependent dopamine transporter (P23977 whole entry): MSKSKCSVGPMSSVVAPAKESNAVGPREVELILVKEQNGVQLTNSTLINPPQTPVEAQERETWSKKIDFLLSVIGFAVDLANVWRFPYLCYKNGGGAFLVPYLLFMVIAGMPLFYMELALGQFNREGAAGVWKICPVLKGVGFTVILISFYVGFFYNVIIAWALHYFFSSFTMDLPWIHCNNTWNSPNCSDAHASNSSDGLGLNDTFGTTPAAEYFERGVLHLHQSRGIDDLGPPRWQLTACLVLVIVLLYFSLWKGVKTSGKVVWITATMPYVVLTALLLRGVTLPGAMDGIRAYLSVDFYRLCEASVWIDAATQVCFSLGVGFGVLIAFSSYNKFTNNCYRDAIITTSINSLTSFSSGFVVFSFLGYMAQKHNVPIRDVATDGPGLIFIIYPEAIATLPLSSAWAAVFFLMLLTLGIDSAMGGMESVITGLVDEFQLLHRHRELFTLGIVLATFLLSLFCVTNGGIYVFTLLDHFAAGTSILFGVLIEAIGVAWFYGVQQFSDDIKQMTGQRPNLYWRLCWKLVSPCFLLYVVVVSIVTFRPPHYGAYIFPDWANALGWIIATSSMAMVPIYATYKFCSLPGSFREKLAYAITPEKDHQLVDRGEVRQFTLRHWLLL

SMILES | Ki [1] | Ki [2] | Ki [3] | Ki (Transporter) | Ratio Ki (Rattus norvegicus [4]) | Ratio Ki (Rattus norvegicus [5]) | Ratio Ki [6]
CC(C)C(=O)OC(CCN1CCN(CCCN(c2ccc(F)cc2)c2ccc(F)cc2)CC1)c1ccccc1 (stereo not given) | 9.36 nM | 88.3 nM | 543 nM | – | – | – | –
C=CC(=O)O[C@@H](Cc1ccccc1)CN1CCN(CCCN(c2ccc(F)cc2)c2ccc(F)cc2)CC1 | 3.26 nM | 45.5 nM | 660 nM | 810 nM | – | – | –
O=C(Cc1ccccc1)O[C@@H](Cc1ccccc1)CN1CCN(CCCN(c2ccc(F)cc2)c2ccc(F)cc2)CC1 | 6.92 nM | 87.4 nM | 1950 nM | 1680 nM | 243 | 282 | 13
CCC(=O)OC(CCN1CCN(CCCN(c2ccc(F)cc2)c2ccc(F)cc2)CC1)c1ccccc1 (stereo not given) | 5.57 nM | 76 nM | 273 nM | 1500 nM | 269 | 49 | 14
CCCC(=O)O[C@@H](Cc1ccccc1)CN1CCN(CCCN(c2ccc(F)cc2)c2ccc(F)cc2)CC1 | 33.5 nM | 292 nM | 1680 nM | – | – | – | –
O=C(CCCc1ccccc1)OC(CCN1CCN(CCCN(c2ccc(F)cc2)c2ccc(F)cc2)CC1)c1ccccc1 (stereo not given) | 51.3 nM | 246 nM | 2190 nM | > 10000 nM | – | – | –
O=C(Cc1ccccc1)OC(CCN1CCN(CCCN(c2ccc(F)cc2)c2ccc(F)cc2)CC1)c1ccccc1 (stereo not given) | 14.9 nM | 135 nM | 1230 nM | 2740 nM | 184 | 83 | 9
Fc1ccc(C(OCCN2CCN(CCCc3ccccc3)CC2)c2ccc(F)cc2)cc1 [VANOXERINE] | – | 50.8 nM | – | – | – | – | –
O=C(CCc1ccccc1)OC(CCN1CCN(CCCN(c2ccc(F)cc2)c2ccc(F)cc2)CC1)c1ccccc1 (stereo not given) | 36.6 nM | 235 nM | 1300 nM | – | – | – | –
CCC(=O)O[C@@H](Cc1ccccc1)CN1CCN(CCCN(c2ccc(F)cc2)c2ccc(F)cc2)CC1 | 15.1 nM | 81.8 nM | 1040 nM | – | – | – | –
C=CC(=O)OC(CCN1CCN(CCCN(c2ccc(F)cc2)c2ccc(F)cc2)CC1)c1ccccc1 (stereo not given) | 6.71 nM | 87.3 nM | 318 nM | 1950 nM | – | – | –
CCCN(CCC)CCc1ccc(OC)c(OCCc2ccccc2)c1 | 3620 nM | – | > 10000 nM | – | – | – | –
OC(CCN1CCN(CCCN(c2ccc(F)cc2)c2ccc(F)cc2)CC1)c1ccccc1 (racemic) | 3.45 nM | – | – | – | – | – | –
CC(=O)O[C@@H](Cc1ccccc1)CN1CCN(CCCN(c2ccc(F)cc2)c2ccc(F)cc2)CC1 | 21.7 nM | 75 nM | 835 nM | – | – | – | –
O[C@H](Cc1ccccc1)CN1CCN(CCCN(c2ccc(F)cc2)c2ccc(F)cc2)CC1 | 5.36 nM | 33.4 nM | 521 nM | 2110 nM | – | – | –
C[C@@H]1CN(CCCn2c3ccccc3c3ccccc32)C[C@H](C)N1 [RIMCAZOLE] | 97.7 nM | – | – | – | – | – | –
CC(=O)OC(CCN1CCN(CCCN(c2ccc(F)cc2)c2ccc(F)cc2)CC1)c1ccccc1 (stereo not given) | 4.28 nM | 56.6 nM | 204 nM | 990 nM | – | – | –
O[C@@H](Cc1ccccc1)CN1CCN(CCCN(c2ccc(F)cc2)c2ccc(F)cc2)CC1 | 1.72 nM | 28.1 nM | 779 nM | 766 nM | – | – | –
